The results in this text go back to ChEMBL document CHEMBL1134857, “The synthesis and biological evaluation of a novel series of antimicrobials of the oxazolidinone class” (Bioorg Med Chem Lett, 2002).

≈ marks a conversion by molar mass, not a printed value. Some results are limits rather than exact numbers.

Assay [1] relates to Enterococcus faecium. The assay is described as follows: Minimum inhibitory concentration measured against Enterococcus faecium. Format: functional.
Assay [2] deals with Moraxella catarrhalis. Put plainly: Minimum inhibitory concentration measured against Moraxella catarrhalis. It is filed as functional.
The species entered for assay [3] is Rattus norvegicus. Put plainly: Inhibition of mitochondrial protein synthesis (MPS) in rat heart mitochondria. It is filed as functional. A digest of the protocol: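 Rat heart mitochondria were incubated at 1 mg/mL protein (Bradford) in buffer with translation components (ADP, amino acids). Incorporation of S35 methionine was followed for 1 h at 30 °C, then quenched with cold 5% TCA/5 mM methionine. Triplicate aliquots were filtered, washed and counted. Compounds were tested at 6–7 concentrations, ≤1% organic. IC50 came from the linear portion of the percent-of-control curve, as the mean of ≥2 experiments.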

Assay [4] deals with T1, Amine oxidase [flavin-containing] B (Rattus norvegicus, UniProt P19643).
T1 sequence (P19643 whole entry): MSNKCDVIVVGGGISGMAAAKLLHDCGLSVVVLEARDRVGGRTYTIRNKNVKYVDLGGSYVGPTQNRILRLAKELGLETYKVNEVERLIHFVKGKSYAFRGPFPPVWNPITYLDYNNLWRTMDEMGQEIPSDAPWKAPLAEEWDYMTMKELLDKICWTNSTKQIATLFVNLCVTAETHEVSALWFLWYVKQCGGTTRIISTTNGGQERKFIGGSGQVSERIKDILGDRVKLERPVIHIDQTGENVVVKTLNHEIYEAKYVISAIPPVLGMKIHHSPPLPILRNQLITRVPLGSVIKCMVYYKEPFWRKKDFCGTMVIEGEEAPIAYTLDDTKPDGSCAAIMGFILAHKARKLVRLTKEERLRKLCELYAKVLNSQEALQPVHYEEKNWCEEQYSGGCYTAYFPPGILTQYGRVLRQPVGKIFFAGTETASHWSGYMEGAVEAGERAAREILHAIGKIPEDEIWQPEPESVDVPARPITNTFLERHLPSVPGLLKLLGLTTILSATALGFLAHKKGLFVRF
Put plainly: Compound was evaluated for inhibition of Mono aminoxidase B in rat primary hepatocytes. Format: cell-based, Hepatocyte.

Assay [5] deals with Staphylococcus epidermidis. The assay is described as follows: Minimum inhibitory concentration measured against Staphylococcus epidermidis. Format: functional.
Assay [6] relates to Staphylococcus aureus. Put plainly: Minimum inhibitory concentration measured against Staphylococcus aureus. Format: functional.
The subject of assay [7] is Streptococcus pneumoniae. The assay is described as follows: Minimum inhibitory concentration measured against Streptococcus pneumoniae. It is filed as functional.
Assay [8] addresses T1, Amine oxidase [flavin-containing] B. The assay is described as follows: Inhibition of Monoamine oxidase B in rat primary hepatocytes. Format: cell-based, Hepatocyte.

The MIC is the lowest concentration found to suppress growth. As a reminder, the IC50 is the concentration at which inhibition is half-maximal. High values mean a need for much substance, low ones inhibition by little substance. Take `CC(=O)NC[C@H]1CN(c2ccc(N3CCOCC3)c(F)c2)C(=O)O1` [LINEZOLID]: the MIC stood at 2 µg/mL (≈ 5.93 µM) in assay [1], 4 µg/mL (≈ 11.9 µM) in assay [2] and 1 µg/mL (≈ 2.96 µM) in assay [5]. For the same molecule, the IC50 in assay [3] is 12 µM; in assay [4], 17 µM.

In the case of `COC(=O)c1cccc(/C(Br)=C/c2ccc(N3C[C@H](CNC(C)=O)OC3=O)cc2F)c1`, the MIC in assay [1] was 4 µg/mL (≈ 8.14 µM); in assay [6] it was 8 µg/mL (≈ 16.3 µM); in assay [2], greater than 128 µg/mL; in assay [7], 32 µg/mL (≈ 65.1 µM); in assay [5] it was 8 µg/mL (≈ 16.3 µM). Also, the IC50 in assay [3] was 150 µM; in assay [8], greater than 300 µM.

Regarding `CC(=O)NC[C@H]1CN(c2ccc(/C=C(\Br)c3cccc(C=O)c3)c(F)c2)C(=O)O1`, the MIC in assay [1] came to 0.5 µg/mL (≈ 1.08 µM); in assay [6], 0.5 µg/mL (≈ 1.08 µM); in assay [2] it was 1 µg/mL (≈ 2.17 µM); in assay [7], 1 µg/mL (≈ 2.17 µM); in assay [5] it was 0.25 µg/mL (≈ 0.542 µM). The half-maximal inhibitory concentration (IC50) in assay [3] is 33 µM; in assay [8] it was greater than 300 µM.

Turning to `CC(=O)NC[C@H]1CN(c2ccc(/C=C(\F)c3cccc(C(C)=O)c3)c(F)c2)C(=O)O1`, the MIC in assay [1] is 2 µg/mL (≈ 4.83 µM); in assay [6], 0.5 µg/mL (≈ 1.21 µM); in assay [2], greater than 128 µg/mL; in assay [7], 1 µg/mL (≈ 2.41 µM); in assay [5] it was 1 µg/mL (≈ 2.41 µM). Also, the IC50 in assay [3] is 69 µM; in assay [8] it was greater than 300 µM.

`CC(=O)NC[C@H]1CN(c2ccc(/C=C/c3cncc(C#N)c3)c(F)c2)C(=O)O1`: the minimal inhibitory concentration (MIC) came to 2 µg/mL (≈ 5.26 µM) in assay [1]; 4 µg/mL (≈ 10.5 µM) in assay [6]; 16 µg/mL (≈ 42.1 µM) in assay [2]; 16 µg/mL (≈ 42.1 µM) in assay [7]; 2 µg/mL (≈ 5.26 µM) in assay [5]. Moreover, the concentration for half-maximal inhibition (IC50) is 9.4 µM in assay [3] and greater than 300 µM in assay [8].

On to `CC(=O)NC[C@H]1CN(c2ccc(/C=C(\F)c3cccnc3)c(F)c2)C(=O)O1`, for which the MIC in assay [1] worked out at 1 µg/mL (≈ 2.68 µM); in assay [6], 4 µg/mL (≈ 10.7 µM); in assay [2], 8 µg/mL (≈ 21.4 µM); in assay [7], 0.5 µg/mL (≈ 1.34 µM); in assay [5], 0.25 µg/mL (≈ 0.67 µM). The values for the IC50 in assay [3] and in assay [8] were 1.6 µM and 98 µM, respectively.

Consider `CC(=O)NC[C@H]1CN(c2ccc(/C=C(\Br)c3ccccc3C#N)c(F)c2)C(=O)O1`, for which the minimum inhibitory concentration (MIC) amounted to 4 µg/mL (≈ 8.73 µM) in assay [1]; 16 µg/mL (≈ 34.9 µM) in assay [6]; 128 µg/mL (≈ 279 µM) in assay [2]; 2 µg/mL (≈ 4.36 µM) in assay [7]; 4 µg/mL (≈ 8.73 µM) in assay [5]. Also, the IC50 is 36 µM in assay [3] and greater than 150 µM in assay [8].
